Source: PubChem BioAssay (Broad Institute)
The entries come from a sample that favours hits as a whole.
GASC1 inh: inhibitors of human demethylase GASC-1 KDM4C. hit rate 0.15% among 96,000. Q9H3R0. inhibition, % at 12.5 µM. GST-KDM4C 2-372, H3K9me3 peptide, LANCE TR-FRET. AID 720574;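 active = mean replicate inhibition above about 25%, with at least 55% of replicates also reaching it, limit read from the data, passing the limit was not always enough; inconclusive = only one of those two conditions met; inactive = neither condition met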
Target sequence (Q9H3R0 2-372 limits assumed): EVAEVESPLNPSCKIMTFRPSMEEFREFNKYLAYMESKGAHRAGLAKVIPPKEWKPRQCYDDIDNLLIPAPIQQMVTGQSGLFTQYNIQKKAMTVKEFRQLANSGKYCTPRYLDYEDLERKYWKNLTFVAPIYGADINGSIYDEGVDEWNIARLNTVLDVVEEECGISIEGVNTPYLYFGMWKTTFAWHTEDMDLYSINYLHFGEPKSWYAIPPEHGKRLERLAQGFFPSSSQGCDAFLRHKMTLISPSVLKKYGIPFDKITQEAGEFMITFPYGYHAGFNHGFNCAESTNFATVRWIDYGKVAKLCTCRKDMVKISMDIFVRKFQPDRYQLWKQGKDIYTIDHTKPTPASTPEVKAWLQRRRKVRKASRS
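Material: GST-tagged GASC-1 (JMJD2C) catalytic fragment, aa 2-372 / Quantity: enzyme final amount 10 nM / Medium: HEPES buffer, pH 7.5, plus ascorbate / Doses: one test concentration per compound / Incubation: 30 min reaction, 60 min detection, RT / Measured by: LANCE TR-FRET / Read-out: inhibition from TR-FRET ratio decrease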
IDH1 mut inh: inhibitors of human IDH1 R132H | hit rate 0.18% among 70,000 | O75874 | inhibition, % at 10 µM | IDH1 R132H reductase, diaphorase/resazurin fluorescence, 60 min | AID 624101; in the data active = inhibition above about 34%; inconclusive = no clear call, values can overlap the other calls; inactive = below about 11%;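 also: 0% = DMSO and 100% = no enzyme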
T cruzi growth-1: blocks T. cruzi growth in NIH3T3 culture. T. cruzi beta-gal in NIH3T3, GalScreen luminescence, 90 h. inhibition, % at 8.34 µM. hit rate 5.9% among 77,000. AID 624255;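 active = mean inhibition above about 93%, with at least 55% of replicates each passing it, limit read from the data, passing the limit was not always enough; inconclusive = only one of those two conditions holds; inactive = neither condition holds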
T cruzi growth-2: Trypanosoma cruzi proliferation inhibition; shares compounds with T cruzi growth-1; T. cruzi beta-gal in NIH3T3, GalScreen luminescence, 90 h; inhibition, % at 8.35 µM; hit rate 72% among 5,600;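 active = mean replicate inhibition above about 95% and at least 55% of replicates individually reaching it, limit read from the data; inconclusive = only one of the two criteria is met; inactive = neither criterion is met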
T cruzi growth-3: blocks T. cruzi growth in NIH3T3 host cells; shares compounds with T cruzi growth-1; T. cruzi beta-gal in NIH3T3, GalScreen luminescence, 90 h; inhibition, % at 2.09 µM; hit rate 21% among 5,600; AID 651740;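 active = mean inhibition above about 95%, with at least 55% of replicates also reaching it, limit read from the data; inconclusive = meets just one of the two conditions; inactive = meets neither condition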;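 also: plate controls were neutral control median for no effect and positive control median for full effect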
3T3 cytotox: cytotoxicity in mouse NIH/3T3 fibroblasts; cytotoxicity (signal decrease), % at 8.35 µM; AID 651742; shares compounds with T cruzi growth-1; NIH/3T3 viability, CellTiter-Glo ATP luminescence, 90 h; hit rate 14% among 5,600;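 active = mean signal decrease across replicates above about 35% based on untreated-well scatter, with enough replicates individually passing, limit read from the data; inconclusive = no rule stated though some were filed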;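 also: 0% = median of neutral control wells and 100% = median of positive control wells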
3T3 cytotox 2: cytotoxicity in mouse NIH/3T3 fibroblasts. inhibition, % at 24.9 µM. shares compounds with T cruzi growth-1. NIH/3T3 viability, CellTiter-Glo ATP luminescence, 90 h. AID 651744. hit rate 56% among 5,600;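 active = mean loss of cell viability signal at or above a set limit, and enough replicates individually reaching it; inconclusive = meets only the mean limit or only the replicate share; inactive = meets neither condition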;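 also: 0% = median of neutral control wells and 100% = median of positive control wells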
The depositor's hits bear a star; ? = inconclusive; nt = no result given.

SMILES	GASC1 inh	IDH1 mut inh	T cruzi growth-1	T cruzi growth-2	T cruzi growth-3	3T3 cytotox	3T3 cytotox 2
Cc1cccc(-c2ccc([C@H]3[C@H]4CN(S(=O)(=O)c5cccs5)CCCCN4[C@H]3CO)cc2)c1	2	nt	107*	103*	99*	27	46*
CO[C@H]1CN(C)C(=O)c2ccc(NS(C)(=O)=O)cc2OC[C@@H](C)N(C(=O)C2CCC2)C[C@H]1C	2	0	16	nt	nt	nt	nt
COc1cc(C)c(Br)cc1S(=O)(=O)NCC1CCCO1 (stereo not given)	nt	0	nt	nt	nt	nt	nt
COc1ccc(C(=O)N2C[C@H]3[C@@H](c4ccccc42)[C@H](CO)N3Cc2ccc3c(c2)OCO3)cc1	1	nt	?	75	1	-7	33*
COc1ccc(NC(=O)Nc2ccc3c(c2)C(=O)N([C@@H](C)CO)C[C@H](C)[C@@H](CN(C)C(=O)Nc2ccc(F)cc2)OCCCC[C@H](C)O3)cc1	-2	nt	109*	100*	62	5	-3
O=C(C[C@@H]1CC[C@@H](NS(=O)(=O)c2ccc(F)cc2)[C@H](CO)O1)N1CCc2ccccc2C1	0	0	104*	0	9	-15	7
COc1ccc(S(=O)(=O)N2CCCCN3[C@H](CO)[C@H](c4ccc(C#CC(C)C)cc4)[C@@H]3C2)cc1	0	nt	81	nt	nt	nt	nt
O=S(=O)(c1cccc(F)c1)N1CC[C@@H]2[C@H]1c1cc(C#Cc3ccccc3F)ccc1N[C@@H]2CO	0	nt	?	92	108*	34	104*
Cc1noc(C)c1NC(=O)N(C)C[C@H]1Oc2ccc(NC(=O)CCN3CCOCC3)cc2CC(=O)N([C@H](C)CO)C[C@@H]1C	-2	0	21	nt	nt	nt	nt
C[C@H](CO)N1C[C@H](C)[C@H](CN(C)Cc2ccc(C(=O)Nc3ccccc3N)cc2)OCc2cnnn2CCCC1=O	-1	-5	106*	108*	59	18	26
C[C@@H](NC(=O)[C@H]1N[C@H]2c3ccc(-c4ccncc4)c(=O)n3C[C@H]2[C@@H]1CO)c1ccccc1	2	nt	58	nt	nt	nt	nt
C[C@@H]1CCCCO[C@@H](CN(C)S(=O)(=O)c2ccc(Cl)cc2)[C@H](C)CN([C@H](C)CO)C(=O)c2cc(NS(=O)(=O)c3cccs3)ccc2O1	-1	nt	?	105*	86	-11	-10
C[C@@H]1CN([C@@H](C)CO)C(=O)c2cc(C3=CCCCC3)cnc2O[C@H]1CN(C)C(=O)Cc1ccncc1	0	nt	nt	nt	nt	nt	nt
CC(C)CC#Cc1ccc2c(c1)O[C@@H](CN(C)Cc1ccccc1F)[C@@H](C)CN([C@@H](C)CO)S2(=O)=O	-2	0	127*	92	112*	-1	105*
CN1c2ccc(Br)cc2[C@H]2[C@H](CCN2S(=O)(=O)c2ccc(F)cc2)[C@H]1CO	-2	nt	68	nt	nt	nt	nt
C[C@H]1CN([C@@H](C)CO)C(=O)Cc2cc(NC(=O)Cc3ccccc3)ccc2O[C@H]1CN(C)Cc1ccc(C(=O)Nc2ccccc2N)cc1	0	1	nt	nt	nt	nt	nt
C[C@@H]1CCCCO[C@@H](CN(C)C(=O)Nc2ccccc2)[C@H](C)CN([C@@H](C)CO)C(=O)c2cc(NC(=O)Cc3ccccc3)ccc2O1	-1	1	-28	nt	nt	nt	nt
CCCC#Cc1ccc([C@@H]2[C@H]3CN(C(=O)c4ccc5c(c4)OCO5)CCCCN3[C@H]2CO)cc1	-1	nt	94	nt	nt	nt	nt
COc1ccccc1NC(=O)Cn1nc([N+](=O)[O-])c(Br)c1C	nt	0	nt	nt	nt	nt	nt
O=C(NCCc1ccncc1)[C@H]1[C@H](CO)[C@H]2Cn3c(ccc(-c4ccccc4)c3=O)[C@@H]1N2	-3	nt	60	nt	nt	nt	nt
CCCC#Cc1ccc2c(c1)O[C@H](CN(C)Cc1ccc3c(c1)OCO3)[C@H](C)CN([C@@H](C)CO)S2(=O)=O	nt	0	128*	?	112*	29	104*
O=C(Nc1ccc(F)cc1)N1CCCCN2[C@H](CO)[C@H](c3ccc(C#CC4CC4)cc3)[C@H]2C1	-1	nt	70	nt	nt	nt	nt
C[C@H]1CN([C@@H](C)CO)C(=O)c2cc(NC(=O)CCN3CCOCC3)ccc2O[C@@H]1CN(C)C(=O)Nc1ccc(F)cc1	0	1	-15	nt	nt	nt	nt
Cc1noc(C)c1S(=O)(=O)Nc1ccc2c(c1)C(=O)N([C@H](C)CO)C[C@H](C)[C@@H](CN(C)Cc1ccc(C(F)(F)F)cc1)OCCCC[C@@H](C)O2	0	nt	96*	106*	24	13	4
Cc1ncc(CO)c(/C=N/NC(=O)CCCCCC(=O)Nc2ccccc2O)c1O	nt	0	nt	nt	nt	nt	nt
SMILES	GASC1 inh	IDH1 mut inh	T cruzi growth-1	T cruzi growth-2	T cruzi growth-3	3T3 cytotox	3T3 cytotox 2
C[C@@H]1CN([C@@H](C)CO)C(=O)Cc2cc(NC(=O)c3ccncc3)ccc2O[C@H]1CN(C)CC1CCCCC1	nt	0	-3	nt	nt	nt	nt
OC[C@@H]1[C@@H](c2ccc(-c3cccc(F)c3)cc2)[C@@H]2CN(Cc3cncnc3)CCCCN12	1	nt	30	nt	nt	nt	nt
Cc1ccc(CN(CC(=O)O)S(=O)(=O)c2ccc(Br)cc2)cc1	nt	0	nt	nt	nt	nt	nt
Cc1ccc(S(=O)(=O)N(C)C[C@@H]2OCCCC[C@H](C)Oc3ccc(N(C)C)cc3C(=O)N([C@@H](C)CO)C[C@H]2C)cc1	0	-1	?	77	30	-13	-20
O=C(CN1CCOCC1)NCC[C@@H]1CC[C@H](NC(=O)c2ccc3c(c2)OCO3)[C@H](CO)O1	-1	0	25	nt	nt	nt	nt
COc1ccc(S(=O)(=O)N(C)C[C@H]2OCCCC[C@H](C)Oc3ccc(NS(=O)(=O)c4cccs4)cc3C(=O)N([C@@H](C)CO)C[C@H]2C)cc1	17	-3	64	nt	nt	nt	nt
C[C@@H]1CN([C@H](C)CO)C(=O)c2cc(NS(=O)(=O)c3ccc(F)cc3)ccc2O[C@@H](C)CCCCO[C@H]1CN(C)Cc1ccc2c(c1)OCO2	2	-4	112*	106*	85	29	104*
C[C@H](CO)N1C[C@H](C)[C@H](CN(C)Cc2ccccc2)Oc2c(NC(=O)c3ccncc3)cccc2C1=O	0	-1	70	nt	nt	nt	nt
CN1c2ccc(-c3ccccc3)cc2[C@@H]2[C@@H](CCN2C(=O)c2ccccn2)[C@H]1CO	13	nt	105*	102*	43	13	21
C[C@@H]1CN([C@H](C)CO)S(=O)(=O)c2ccc(C#Cc3cccc(F)c3)cc2O[C@H]1CN(C)S(=O)(=O)c1ccccc1F	0	0	111*	109*	106*	32	35*
Cc1cc(Cl)ccc1OCCNS(=O)(=O)c1cc([N+](=O)[O-])ccc1C	nt	0	nt	nt	nt	nt	nt
COc1ccc(C#Cc2ccc([C@@H]3[C@H]4CN(C(=O)c5ccncc5)CC(=O)N4[C@H]3CO)cc2)cc1	-1	nt	nt	nt	nt	nt	nt
Cc1noc(C)c1S(=O)(=O)Nc1ccc2c(c1)C(=O)N([C@H](C)CO)C[C@@H](C)[C@@H](CN(C)Cc1ccc(C(F)(F)F)cc1)OCCCC[C@@H](C)O2	2	nt	93	nt	nt	nt	nt
CN1c2ccc(-c3cccc(F)c3)cc2[C@H]2[C@H](CCN2C(=O)Cc2cccnc2)[C@@H]1CO	-1	nt	54	nt	nt	nt	nt
